Nine compounds from ChEMBL document CHEMBL4011603, “Synthesis of clarithromycin ketolides chemically modified at the unreactive C10-methyl group” (2017) can be followed below.

Test [1] has as its system Staphylococcus aureus. Nature of the test: Antibacterial activity against macrolide-resistant Staphylococcus aureus BAA976 expressing mef gene by broth microdilution method. Format: functional. In outline: (§1)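 Standard broth microdilution for MIC against respiratory-pathogen strains, reported in μg/mL, with clarithromycin included as the reference macrolide.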
(In general: In broth dilution the organism is exposed to a series of concentrations in liquid medium.)

In test [2] the test system is Staphylococcus aureus. Nature of the test: Antibacterial activity against inducibly macrolides/lincosamides/streptogramines-resistant Staphylococcus aureus BAA977 expressing erm gene by broth microdilution method. Format: functional. Put shortly:
as §1

The subject of test [3] is Staphylococcus aureus. Kind of test: Antibacterial activity against constitutively macrolides/lincosamides/streptogramines-resistant Staphylococcus aureus ND048910 expressing erm gene by broth microdilution method. Format: functional. Put shortly:
as §1

For test [4], the system named is Staphylococcus aureus. Nature of the test: Antibacterial activity against Staphylococcus aureus ATCC 29213 by broth microdilution method. The test is classed as functional. In outline:
(§2)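 Standard broth microdilution; the endpoint is the minimal inhibitory concentration, reported in μg/mL. Clarithromycin is the reference macrolide. Strains are respiratory-pathogen isolates of S. pneumoniae and S. aureus.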

Test [5] relates to Streptococcus pneumoniae. Kind of test: Antibacterial activity against macrolides/lincosamides/streptogramines resistant Streptococcus pneumoniae 3914 by broth microdilution method. Format: functional. In outline:
as §1

For test [6], the system named is Streptococcus pneumoniae. Kind of test: Antibacterial activity against macrolides/lincosamides/streptogramines-resistant Streptococcus pneumoniae BAA1407 expressing mef and erm genes by broth microdilution method.
For test [7], the system named is Streptococcus pneumoniae. Nature of the test: Antibacterial activity against macrolide-resistant Streptococcus pneumoniae BAA1402 expressing mef gene by broth microdilution method. Format: functional. In outline: as §1
The test system of test [8] is Streptococcus pneumoniae. Nature of the test: Antibacterial activity against Streptococcus pneumoniae ATCC 4961 by broth microdilution method. The test is classed as functional. In outline: as §2

Converted amounts (≈) assume the structure as drawn. A value given as a limit tells only on which side of the number the result lay.

The term MIC denotes the least concentration at which growth counts as inhibited. A high value points to weaker potency.

For the compound `CC[C@H]1OC(=O)[C@H](C)C(=O)[C@H](C)[C@@H](O[C@@H]2O[C@H](C)C[C@H](N(C)C)[C@H]2OC(C)=O)[C@](C)(OC)C[C@@H](C)C(=O)[C@]2(CC=NN2)[C@H]2NC(=O)O[C@]12C`, the MIC in the test on Staphylococcus aureus [1] is 2 µg/mL (≈ 2.88 µM); in the test on Staphylococcus aureus [2] it was 2 µg/mL (≈ 2.88 µM); in the test with Staphylococcus aureus [3] it was above 128 µg/mL; with Staphylococcus aureus [4] it was 2 µg/mL (≈ 2.88 µM); in the test on Streptococcus pneumoniae [5], 16 µg/mL (≈ 23 µM); against Streptococcus pneumoniae [6], 64 µg/mL (≈ 92.1 µM). The results for the minimal inhibitory concentration (MIC) against Streptococcus pneumoniae [7] and in the test with Streptococcus pneumoniae [8] were 0.25 µg/mL (≈ 0.36 µM) and 0.06 µg/mL (≈ 0.0864 µM), respectively.
As for `CC[C@H]1OC(=O)[C@H](C)C(=O)[C@H](C)[C@@H](O[C@@H]2O[C@H](C)C[C@H](N(C)C)[C@H]2O)[C@](C)(OC)C[C@@H](C)C(=O)[C@H](CNCc2ccccc2)[C@H]2N(C)C(=O)O[C@]12C`, the MIC against Staphylococcus aureus [1] was 32 µg/mL (≈ 43.7 µM); with Staphylococcus aureus [2], 16 µg/mL (≈ 21.9 µM); against Staphylococcus aureus [3], above 64 µg/mL; against Staphylococcus aureus [4], 16 µg/mL (≈ 21.9 µM); in the test on Streptococcus pneumoniae [5], below 128 µg/mL; against Streptococcus pneumoniae [6] it was 64 µg/mL (≈ 87.4 µM). Further, the results for the minimum inhibitory concentration (MIC) in the test with Streptococcus pneumoniae [7] and against Streptococcus pneumoniae [8] were 1 µg/mL (≈ 1.37 µM) and 0.25 µg/mL (≈ 0.342 µM), respectively.
In the case of `CC[C@H]1OC(=O)[C@H](C)C(=O)[C@H](C)[C@@H](O[C@@H]2O[C@H](C)C[C@H](N(C)C)[C@H]2OC(C)=O)[C@](C)(OC)C[C@@H](C)C(=O)[C@H](CNCc2ccccc2)[C@H]2NC(=O)O[C@@]21C`, the minimum inhibitory concentration (MIC) with Staphylococcus aureus [1] is 0.5 µg/mL (≈ 0.658 µM); against Staphylococcus aureus [2], 1 µg/mL (≈ 1.32 µM); in the test with Staphylococcus aureus [3], above 64 µg/mL; in the test with Staphylococcus aureus [4] it was 0.25 µg/mL (≈ 0.329 µM); against Streptococcus pneumoniae [5] it was 64 µg/mL (≈ 84.2 µM); against Streptococcus pneumoniae [7], below 0.0072 µg/mL. For the same compound, in the test with Streptococcus pneumoniae [8], the MIC was below 0.007 µg/mL.
As to `CCOC(=O)C(C[C@H]1C(=O)[C@H](C)C[C@@](C)(OC)[C@H](O[C@@H]2O[C@H](C)C[C@H](N(C)C)[C@H]2OC(C)=O)[C@@H](C)C(=O)[C@@H](C)C(=O)O[C@H](CC)[C@@]2(C)OC(=O)N[C@H]12)C(=O)OCC`, the MIC was 0.5 µg/mL (≈ 0.615 µM) in the test with Staphylococcus aureus [1]; 0.5 µg/mL (≈ 0.615 µM) with Staphylococcus aureus [2]; above 128 µg/mL in the test on Staphylococcus aureus [3]; 0.25 µg/mL (≈ 0.308 µM) against Staphylococcus aureus [4]; 4 µg/mL (≈ 4.92 µM) in the test with Streptococcus pneumoniae [5]; 128 µg/mL (≈ 157 µM) with Streptococcus pneumoniae [6]. Moreover, the minimum inhibitory concentration (MIC) against Streptococcus pneumoniae [7] came to 0.125 µg/mL (≈ 0.154 µM); in the test with Streptococcus pneumoniae [8], 0.06 µg/mL (≈ 0.0738 µM).
Take `C=C1C(=O)[C@H](C)C[C@@](C)(OC)[C@H](O[C@@H]2O[C@H](C)C[C@H](N(C)C)[C@H]2OC(C)=O)[C@@H](C)C(=O)[C@@H](C)C(=O)O[C@H](CC)[C@@]2(C)OC(=O)N(Cc3ccccc3)[C@H]12`: the minimal inhibitory concentration (MIC) with Staphylococcus aureus [1] was 2 µg/mL (≈ 2.69 µM); in the test on Staphylococcus aureus [2], 2 µg/mL (≈ 2.69 µM); against Staphylococcus aureus [3], 64 µg/mL (≈ 86.1 µM); against Staphylococcus aureus [4] it was 1 µg/mL (≈ 1.35 µM); against Streptococcus pneumoniae [5] it was 2 µg/mL (≈ 2.69 µM); with Streptococcus pneumoniae [6] it was 64 µg/mL (≈ 86.1 µM). Also, the figures for the minimal inhibitory concentration (MIC) with Streptococcus pneumoniae [7] and against Streptococcus pneumoniae [8] were 0.125 µg/mL (≈ 0.168 µM) and below 0.07 µg/mL, respectively.
For the compound `CC[C@H]1OC(=O)[C@H](C)C(=O)[C@H](C)[C@@H](O[C@@H]2O[C@H](C)C[C@H](N(C)C)[C@H]2OC(C)=O)[C@](C)(OC)C[C@@H](C)C(=O)[C@H](CNCc2cccnc2)[C@H]2NC(=O)O[C@@]21C`, the minimum inhibitory concentration (MIC) is 2 µg/mL (≈ 2.63 µM) against Staphylococcus aureus [1]; 4 µg/mL (≈ 5.26 µM) with Staphylococcus aureus [2]; above 64 µg/mL in the test with Staphylococcus aureus [3]; 1 µg/mL (≈ 1.31 µM) with Staphylococcus aureus [4]; 4 µg/mL (≈ 5.26 µM) in the test on Streptococcus pneumoniae [5]; 64 µg/mL (≈ 84.1 µM) in the test with Streptococcus pneumoniae [6]. Moreover, the MIC in the test on Streptococcus pneumoniae [7] is 0.06 µg/mL (≈ 0.0789 µM); against Streptococcus pneumoniae [8] it was 0.015 µg/mL (≈ 0.0197 µM).
As to `CC[C@H]1OC(=O)[C@H](C)[C@@H](O)[C@H](C)[C@@H](O[C@@H]2O[C@H](C)C[C@H](N(C)C)[C@H]2OC(C)=O)[C@](C)(OC)C[C@@H](C)C(=O)/C(Cc2ccccc2)=C/[C@]1(C)O`, the MIC was 16 µg/mL (≈ 23.2 µM) with Staphylococcus aureus [1]; 32 µg/mL (≈ 46.4 µM) in the test with Staphylococcus aureus [2]; above 64 µg/mL in the test on Staphylococcus aureus [3]; 16 µg/mL (≈ 23.2 µM) with Staphylococcus aureus [4]; 64 µg/mL (≈ 92.8 µM) with Streptococcus pneumoniae [5]; above 64 µg/mL in the test on Streptococcus pneumoniae [6]. Also, the minimal inhibitory concentration (MIC) against Streptococcus pneumoniae [7] is 0.5 µg/mL (≈ 0.725 µM); against Streptococcus pneumoniae [8] it was 0.25 µg/mL (≈ 0.362 µM).
Regarding `C=C1C(=O)[C@H](C)C[C@@](C)(OC)[C@H](O[C@@H]2O[C@H](C)C[C@H](N(C)C)[C@H]2OC(C)=O)[C@@H](C)C(=O)[C@@H](C)C(=O)O[C@H](CC)[C@@]2(C)OC(=O)N[C@H]12`, the minimal inhibitory concentration (MIC) against Staphylococcus aureus [1] is 64 µg/mL (≈ 98 µM); against Staphylococcus aureus [2] it was 64 µg/mL (≈ 98 µM); in the test on Staphylococcus aureus [3], above 64 µg/mL; against Staphylococcus aureus [4] it was 32 µg/mL (≈ 49 µM); in the test with Streptococcus pneumoniae [5] it was 128 µg/mL (≈ 196 µM); against Streptococcus pneumoniae [6], above 64 µg/mL. Also, the MIC in the test with Streptococcus pneumoniae [7] amounted to 2 µg/mL (≈ 3.06 µM); against Streptococcus pneumoniae [8], 1 µg/mL (≈ 1.53 µM).
For the compound `CC[C@H]1OC(=O)[C@H](C)[C@@H](O[C@H]2C[C@@](C)(OC)[C@@H](O)[C@H](C)O2)[C@H](C)[C@@H](O[C@@H]2O[C@H](C)C[C@H](N(C)C)[C@H]2O)[C@](C)(OC)C[C@@H](C)C(=O)[C@H](C)[C@@H](O)[C@]1(C)O` [CLARITHROMYCIN], the minimal inhibitory concentration (MIC) was 64 µg/mL (≈ 85.6 µM) in the test on Staphylococcus aureus [1]; above 64 µg/mL against Staphylococcus aureus [2]; above 64 µg/mL against Staphylococcus aureus [3]; 0.125 µg/mL (≈ 0.167 µM) with Staphylococcus aureus [4]; above 16 µg/mL in the test with Streptococcus pneumoniae [5]; above 8 µg/mL in the test on Streptococcus pneumoniae [6]. Also, the values for the MIC against Streptococcus pneumoniae [7] and against Streptococcus pneumoniae [8] were 2 µg/mL (≈ 2.67 µM) and 0.015 µg/mL (≈ 0.0201 µM), respectively.
